Assay outcomes: PubChem BioAssay, several laboratories
In the library only some 2.1% were active in any assay of this set; here they are far more common.
Runt-CBFb FRET – blocks binding of human RUNX1 Runt domain to CBFb; Q01196+Q13951; inhibition, % at 20 µM; Cerulean-Runt/Venus-CBFb FRET ratio 530/480, 1 h; actives 0.46% (n = 220,000); AID 1496;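 active means inhibition over about 50% at 20 µM in the single-dose screen, limit read from the data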;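 further: 0% = DMSO wells and 100% = excess unlabeled CBFb competitor control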
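test system = Cerulean-tagged RUNX1 Runt domain (FRET donor) fusion protein | reagent = Venus-CBFb binding partner, 100 nM | incubation = protein complex preformed 1 h, compound exposure 1 h, room temperature, dark | detection = FRET fluorescence | read-out basis = loss of energy transfer signal | controls = 5 µM unlabeled CBFb as full-inhibition high control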
RanGTP-Imp inh – inhibitors of RanGTP-importin-beta interaction, primary screen, biochemical, FRET, CFP-Ran, YFP-importin-beta, homogeneous. cell-free CFP-Ran/YFP-importin-beta FRET ratio. actives 1.1% (n = 300,000). inhibition, % (test concentration not listed);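 active means more than half of the replicate wells show a fall in the fluorescence ratio signal beyond about 16%, limit read from the data, passing the limit was not always enough; inconclusive means exactly half of the replicate wells pass the set limit; inactive means fewer than half of replicates pass the limit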;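 further: 0% = DMSO wells and 100% = Ran loaded with GDP instead of GTP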
Runt-SMMHC FRET – Runt domain-CBFb-SMMHC interaction inhibition; Cerulean-Runt/Venus-CBFb-SMMHC FRET ratio 530/480, 1 h; AID 1434; Q01196+Q13951; inhibition, % at 20 µM; actives 0.74% (n = 220,000);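 active means mean inhibition across duplicate retests at 20 µM reaching about 50%, limit read from the data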;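 further: 0% = DMSO wells and 100% = wells with excess untagged CBFb-SMMHC; inhibitors lower the FRET ratio by blocking Runt binding to CBFb-SMMHC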
Hck-Nef inh – blocks Nef-activated human Hck kinase; Recombinant Hck-YEEI plus Nef, Z-Lyte FRET kinase assay; inhibition, % at 20 µM; actives 0.68% (n = 220,000);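 active means Hck-Nef kinase inhibition above about 50%, limit read from the data; inactive means inhibition below that limit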;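 further: 0% = DMSO with Hck plus Nef and 100% = Hck alone without Nef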
DSG3 Ab inh – human desmoglein-3 autoantibody binding inhibition. P32926. DSG3-coupled beads, scFv-anti-DSG3-GFP binding, flow cytometry; stronger effect = lower value. binding (percent of control), % at 10 µM. actives 0.48% (n = 310,000);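 active means binding more than 3 SD below its plate's average and above zero; inconclusive means below that plate limit but binding exactly zero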;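 further: hits lower antibody fragment binding to DSG3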
pCIP destab – lowers stability of the mouse p/CIP coactivator protein. Q05BA5. actives 0.01% (n = 290,000). F442A p/CIP-EGFP cells, EGFP fluorescence, 16 h. AID 1984. decrease of EGFP signal, % at 10 µM;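 active means EGFP signal decrease of at least 30% at 10 µM or well 3 SD below plate mean, unless failing retest; inactive means the rest, including hits failing retest or dose response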
An asterisk follows results filed as active; u = inconclusive; x = no result given; + = active, no number.

SMILES	Runt-CBFb FRET	RanGTP-Imp inh	Runt-SMMHC FRET	Hck-Nef inh	DSG3 Ab inh	pCIP destab
COc1ccc(CNC(=O)COC(=O)c2ccc(OCC3CCCO3)cc2)cc1 (configuration not stated)	x	x	x	x	109	x
COCCNC(=O)c1c(N)n(-c2ccccc2)c2nc3ccccc3nc12	88*	90*	42	33	101	0
CCOC(=O)Nc1ccc(Oc2ccccc2)cc1	0	-3	-4	2	96	-6
CCCCOc1ccccc1C1C(C(=O)OC)=CN(CC)C=C1C(=O)OC	10	107*	-21	62*	104	-13
N#C/C(=C\c1ccc(F)cc1)C(=O)Nc1ccccn1	x	39*	x	x	115	12
CC(C)C(=O)Nc1ccc(NC(=O)c2cccc3c(Br)cccc23)cc1	x	5	x	x	100	-1
O=C(O)CCCC(=O)N1CCN(c2nc(-c3ccccc3)c3ccccc3n2)CC1	14	20*	14	11	99	-7
Cc1ccc(CSc2[nH]c(=O)ncc2C)cc1	x	2	x	x	100	-6
Cn1c2ccccc2c(=O)c2cc(C#Cc3ccc(N)cc3)ccc21	x	50*	x	x	100	-11
CC(C)CNC(=O)COC(=O)c1ccc2c(c1)C(=O)N(Cc1ccco1)C2=O	x	0	x	x	104	-4
Cc1ccc(NC(=O)Nc2c(Cl)cccc2Cl)cn1	-1	u	-3	8	87	-8
CCOC(=O)c1cc(C#N)c(SCC(N)=O)[nH]c1=O	4	8	-33	-3	95	4
COc1ccc(-c2cc(C3CC3)nc(SCC(=O)c3cccs3)c2C#N)cc1	-8	2	-18	-5	104	-7
Cc1ccc(S(=O)(=O)n2cc(CO)c3ccccc32)cc1	x	x	x	x	115	x
Cc1ccc(CNC(=O)c2cc3c(=O)n4cccc(C)c4nc3n(CC3CCCO3)c2=N)cc1 (configuration not stated)	17	x	42	x	x	-6
CC1(C)Cc2ccccc2C(/C(=N/O)C(N)=O)=N1	0	4	4	3	102	6
O=c1oc2c(CN3CCOCC3)c(O)c(Cl)cc2c2c1CCCC2	105*	85*	42	80*	108	-10
CCCn1c(N2CCN(S(=O)(=O)Cc3ccccc3)CC2)nc2ccccc21	-3	1	2	0	56*	2
O=C(O)c1cccc(-n2cccc2/C=C2/NC(=O)N(c3ccc(Cl)cc3)C2=O)c1	39	x	13	82*	41*	-1
COc1ccc2cc3c(N)nn(C(=O)c4ccc(F)cc4)c3nc2c1	-1	7	-2	11	62*	-10
CCC(C)(C)n1nnnc1C(c1cc2ccc(OC)cc2[nH]c1=O)N1CCc2ccccc2C1 (configuration not stated)	-20	16*	-5	3	106	-4
COCCCn1c(=N)c(C(=O)NCC2CCCO2)cc2c(=O)n3ccccc3nc21 (configuration not stated)	12	172*	65*	+	x	1
COCc1cc(C)nc(OCC(=O)N/N=C/c2ccco2)c1C#N	1	-1	-2	3	103	-7
CC(=Nc1ccccc1)c1sc2ccccc2c1O	14	48*	-7	-2	124	-5
Cc1c(/C(O)=C2/C(=O)C(=O)N(CCN3CCOCC3)C2c2ccccn2)cnn1-c1ccccc1 (configuration not stated)	12	35*	18	-18	x	2
SMILES	Runt-CBFb FRET	RanGTP-Imp inh	Runt-SMMHC FRET	Hck-Nef inh	DSG3 Ab inh	pCIP destab
N=c1c(C(=O)NCc2ccc(F)cc2)cc2c(=O)n3ccccc3nc2n1CC1CCCO1 (configuration not stated)	10	199*	60*	145*	115	10
COc1ccc(C(=O)NCCc2nnc3ccc(SCC(=O)Nc4ccccc4F)nn23)cc1	x	3	x	x	105	-6
COc1cccc(N2CCN(C(=O)c3ccc4ccccc4c3)CC2)c1	x	x	x	x	102	x
COc1ccc(C2N(c3ccccc3)CCN2c2ccccc2)cc1O	-1	25*	-2	13	96	-7
CCOC(=O)[C@H]1NN=C(C(=O)OC)[C@@H]1c1ccccc1	-3	u	-2	2	x	-18
COc1ccc(Nc2nc3ccc(OC)cc3s2)cc1	-1	2	-5	11	111	6
O=C(Nc1cc(-c2nc3ncccc3o2)ccc1Cl)c1ccc([N+](=O)[O-])o1	x	-1	x	x	116	-18
CC(=O)Nc1nc2n(n1)C(c1ccc(Cl)cc1)C=C(C)N2 (configuration not stated)	31	-1	83*	16	93	3
CC1(C)CC(=O)C2=C(C1)N(CCN1CCOCC1)C1=C(C(=O)CC(C)(C)C1)C2c1cccc(Cl)c1	x	111*	-21	44	96	-13
O=C(c1cc2c(=O)n3ccccc3nc2s1)N1CCc2ccccc2C1	19	-1	81*	36	x	-14
CCC(C)(C)n1nnnc1C(c1cc2cc3c(cc2[nH]c1=O)OCO3)N1CCN(C)CC1 (configuration not stated)	40	3	66*	4	97	-5
Cn1c(=O)n(C)c2cc(/C=N/NC(=O)c3ccncc3)ccc21	0	1	-1	25	x	2
CCOC(=O)N1CCN(C(=O)COC(=O)C2CCN(S(=O)(=O)c3c(Cl)cccc3Cl)CC2)CC1	x	2	x	x	104	x
CCOC(=O)C1C(=O)NC(C(=O)OCC)(C(=O)OCC)C1C(C)CC (configuration not stated)	x	x	x	x	87	x
COC(=O)C(C(=O)Nc1ccccc1C)C1CCCCCC1 (configuration not stated)	-2	-6	0	5	102	-3
COc1ccccc1NC1=CC(=O)CC(c2ccccc2)C1 (configuration not stated)	2	55*	6	3	110	14
Cc1ccc(C(=O)O)cc1S(=O)(=O)Nc1ccccc1C(=O)NC1CC1	x	x	x	x	104	x
O=C(CSc1nc(-c2ccc(F)cc2)cs1)Nc1ccccn1	0	-2	-1	7	44*	-15
CCn1c(CC(=O)Nc2ccc(F)cc2)nnc1SCC(=O)NC1=NCCS1	x	5	x	x	-62*	4
Cc1ccc2cc(CCNC(=O)C3CCCCC3)c(=O)[nH]c2c1C	x	4	x	x	96	5
COc1ccc(C#Cc2ccc3c(c2)c(=O)c2ccccc2n3C)cc1	x	84*	x	x	93	10
COCCCNC1=C(C#N)C(=O)NC(c2cccs2)S1 (configuration not stated)	x	x	x	x	108	x
